Key:
[1] = biological target: D-alanyl-D-alanine carboxypeptidase (Actinomadura sp. R39, UniProt P39045); test: Inhibition of Actinomadura R39 PBP after 60 mins
[2] = biological target: D-alanyl-D-alanine carboxypeptidase (Actinomadura sp. R39) (UniProt P39045); test: Inhibition of Actinomadura R39 PBP assessed as residual activity at 100 uM after 60 mins
Procedure, shortened: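 Percentage residual activity of R39 measured with compound at 100 μM, in triplicate.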

Chain of D-alanyl-D-alanine carboxypeptidase (Actinomadura sp. R39) (P39045 whole entry): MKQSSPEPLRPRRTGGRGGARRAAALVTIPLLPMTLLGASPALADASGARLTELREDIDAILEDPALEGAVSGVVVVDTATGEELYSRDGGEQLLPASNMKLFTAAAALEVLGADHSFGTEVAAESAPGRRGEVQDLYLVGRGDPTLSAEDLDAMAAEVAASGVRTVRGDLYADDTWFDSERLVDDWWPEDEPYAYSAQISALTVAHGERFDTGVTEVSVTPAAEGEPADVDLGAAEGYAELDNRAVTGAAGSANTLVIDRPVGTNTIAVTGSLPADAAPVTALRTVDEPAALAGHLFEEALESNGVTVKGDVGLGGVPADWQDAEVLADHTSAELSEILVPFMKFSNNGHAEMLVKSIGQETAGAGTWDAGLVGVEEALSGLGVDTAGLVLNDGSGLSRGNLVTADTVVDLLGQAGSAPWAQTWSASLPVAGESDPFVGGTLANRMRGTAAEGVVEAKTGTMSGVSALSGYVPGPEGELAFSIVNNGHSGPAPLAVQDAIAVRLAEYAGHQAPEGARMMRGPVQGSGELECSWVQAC
Chain of D-alanyl-D-alanine carboxypeptidase (P39045 whole entry): as above

Structure (SMILES) | IC50 [1] [nM] | Activity [2] [%] | Ki [1] [nM]
CC(C)c1ccccc1C(=O)N[C@H](C)B(O)O | 59000 | 36 | 
C[C@@H](NC(=O)c1c(F)cccc1F)B(O)O | 500 | 0 | 
C[C@@H](NC(=O)c1ccccc1Cc1ccccc1)B(O)O | 1800 | 5 | 
C[C@@H](NC(=O)c1ccccc1NS(=O)(=O)c1ccccc1)B(O)O | 370 | 3 | 
C[C@@H](NC(=O)c1ccccc1C(=O)c1ccc2ccccc2c1)B(O)O | 80 | 0 | 105
C[C@@H](NC(=O)c1ccccc1-c1ccccc1)B(O)O | 1310 | 5 | 
C[C@H](NC(=O)c1ccccc1Cc1ccccc1)B(O)O | 7200 | 16 | 
C[C@H](NC(=O)c1c(F)cccc1F)B(O)O | 3300 | 3 | 
C[C@@H](NC(=O)c1ccc2sccc2c1)B(O)O | 2200 | 8 | 
C[C@@H](NC(=O)c1c(Cl)cccc1Cl)B(O)O | 4200 | 3 | 
C[C@@H](NC(=O)c1ccc2ccccc2c1)B(O)O | 14000 | 19 | 
C[C@@H](NC(=O)c1ccccc1C(c1ccccc1)c1ccccc1)B(O)O | < 80 | 1 | 63
C[C@@H](NC(=O)c1c(F)cccc1-c1ccccc1)B(O)O | 270 | 0 | 

Source: ChEMBL document CHEMBL1671844, “Structure guided development of potent reversibly binding penicillin binding protein inhibitors” (ACS Med Chem Lett, 2011)
